Test results from ChEMBL document CHEMBL1125211, “Design and synthesis of HIV protease inhibitors. Variations of the carboxy terminus of the HIV protease inhibitor L-682,679” (J Med Chem, 1991).
≈ marks a conversion by molar mass, not a printed value.

How the values were obtained:
[1] = target: T1, Human immunodeficiency virus type 1 protease (Human immunodeficiency virus 1, UniProt Q72874); test: Inhibitory activity against HIV protease in peptide cleavage assay
Summary of the method: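 HIV-1 protease peptide-substrate cleavage assay. Inhibitor dissolved in DMSO and added to the enzyme mixture at the required concentrations. Extent of substrate cleavage determined by HPLC. IC50 calculated from cleavage extent.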

[2] = test system: H9; test: Ability to inhibit HIV-1 infection in H9 human T-lymphoid cells; type: functional; settings: read-out: MIC100
Summary of the method: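 HIV-1 spread in culture of H9 human T-lymphoid cells, tested at concentrations up to 12 μM. Value reported as MIC100, the minimum concentration giving 100% inhibition of viral spread.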

[3] = target: T1, Human immunodeficiency virus type 1 protease; test: Inhibitory activity against HIV Protease in peptide cleavage assay
Summary of the method: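 HIV-1 protease substrate cleavage assay. Inhibitor was dissolved in DMSO and added to the enzyme mixture at the required concentrations. Substrate cleavage was measured by HPLC, and IC50 was calculated from the extent of cleavage.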

| SMILES | IC50 [1] [nM] | MIC [2] [µM] | IC50 [3] [nM] |
| --- | --- | --- | --- |
| CC(C)[C@H](NC(=O)[C@H](Cc1ccccc1)C[C@H](O)[C@H](Cc1ccccc1)NC(=O)OC(C)(C)C)C(=O)NCCO | 0.44 | – | – |
| CC(C)(C)OC(=O)N[C@@H](Cc1ccccc1)[C@@H](O)C[C@@H](Cc1ccccc1)C(=O)N[C@H](C(=O)NCc1nc2ccccc2[nH]1)c1ccccc1 | 0.07 | – | – |
| CCC(C)[C@H](NC(=O)[C@H](Cc1ccccc1)C[C@H](O)[C@H](Cc1ccccc1)NC(=O)OC(C)(C)C)C(=O)NCCCN(C)C (some centres undefined) | 7.9 | – | – |
| CC(C)(C)OC(=O)N[C@@H](Cc1ccccc1)[C@@H](O)C[C@@H](Cc1ccccc1)C(=O)N[C@@H](Cc1cc2ccccc2[nH]1)C(N)=O | 60 | – | – |
| CCC(C)[C@H](NC(=O)[C@H](Cc1ccccc1)C[C@H](O)[C@H](Cc1ccccc1)NC(=O)OC(C)(C)C)C(N)=O (some centres undefined) | – | 3 (≈ 1.58 µg/mL) | 2.7 |
| CC(C)(C)OC(=O)N[C@@H](Cc1ccccc1)[C@@H](O)C[C@@H](Cc1ccccc1)C(=O)N[C@@H](Cc1ncc[nH]1)C(N)=O | 770 | – | – |
| CC(C)[C@H](NC(=O)[C@H](Cc1ccccc1)C[C@H](O)[C@H](Cc1ccccc1)NC(=O)OC(C)(C)C)C(=O)NCc1ccccn1 | 0.75 | – | – |
| CC(C)C[C@H](NC(=O)[C@H](Cc1ccccc1)C[C@H](O)[C@H](Cc1ccccc1)NC(=O)OC(C)(C)C)C(=O)NCCCN(C)C | 23 | – | – |
| CC(C)(C)OC(=O)N[C@@H](Cc1ccccc1)[C@@H](O)C[C@@H](Cc1ccccc1)C(=O)N[C@@H](CO)C(N)=O | – | – | 606 |
| CC(C)(C)OC(=O)N[C@@H](Cc1ccccc1)[C@@H](O)C[C@@H](Cc1ccccc1)C(=O)N[C@H](C(=O)NCc1ccccc1)c1ccccc1 | 5.8 | – | – |
| CC(C)C[C@@H](NC(=O)[C@H](Cc1ccccc1)C[C@H](O)[C@H](Cc1ccccc1)NC(=O)OC(C)(C)C)C(N)=O | – | – | 3100 |
| C[C@H](NC(=O)[C@H](Cc1ccccc1)C[C@H](O)[C@H](Cc1ccccc1)NC(=O)OC(C)(C)C)C(N)=O | – | 6 (≈ 2.9 µg/mL) | 7 |
| CC(C)C[C@H](NC(=O)[C@H](Cc1ccccc1)C[C@H](O)[C@H](Cc1ccccc1)NC(=O)OC(C)(C)C)C(=O)NCc1ccccc1 | – | 3 (≈ 1.85 µg/mL) | 1.4 |
| CCC(C)[C@H](NC(=O)[C@H](Cc1ccccc1)C[C@H](O)[C@H](Cc1ccccc1)NC(=O)OC(C)(C)C)C(=O)NCc1ccccc1 (some centres undefined) | – | 1.5 (≈ 0.924 µg/mL) | 0.71 |
| CC(C)(C)OC(=O)N[C@@H](Cc1ccccc1)[C@@H](O)C[C@@H](Cc1ccccc1)C(=O)N[C@@H](Cc1ccccc1)C(N)=O | – | – | 29 |
| CC(C)[C@H](NC(=O)[C@H](Cc1ccccc1)C[C@H](O)[C@H](Cc1ccccc1)NC(=O)OC(C)(C)C)C(=O)NCc1ccncc1 | 0.62 | 0.4 (≈ 0.241 µg/mL) | – |
| CCC(C)[C@H](NC(=O)[C@H](Cc1ccccc1)C[C@H](O)[C@H](Cc1ccccc1)NC(=O)OC(C)(C)C)C(=O)NCCN(C)C (some centres undefined) | 7.1 | – | – |
| CC(C)[C@H](NC(=O)[C@H](Cc1ccccc1)C[C@H](O)[C@H](Cc1ccccc1)NC(=O)OC(C)(C)C)C(=O)NCc1nc2ccccc2[nH]1 | 0.2 | – | – |
| CC(C)C[C@H](NC(=O)[C@H](Cc1ccccc1)C[C@H](O)[C@H](Cc1ccccc1)NC(=O)OC(C)(C)C)C(=O)NCCc1ccccc1 | 15 | – | – |
| CC(C)C[C@H](NC(=O)[C@H](Cc1ccccc1)C[C@H](O)[C@H](Cc1ccccc1)NC(=O)OC(C)(C)C)C(=O)NC(CO)Cc1ccccc1 (some centres undefined) | 1.5 | – | – |
| CC(C)[C@H](NC(=O)[C@H](Cc1ccccc1)C[C@H](O)[C@H](Cc1ccccc1)NC(=O)OC(C)(C)C)C(N)=O | – | – | 1.1 |
| CN(C)CCCNC(=O)[C@@H](NC(=O)[C@H](Cc1ccccc1)C[C@H](O)[C@H](Cc1ccccc1)NC(=O)OC(C)(C)C)c1ccccc1 | 26 | – | – |

| SMILES | IC50 [1] [nM] | MIC [2] [µM] | IC50 [3] [nM] |
| --- | --- | --- | --- |
| CC(C)(C)OC(=O)N[C@@H](Cc1ccccc1)[C@@H](O)C[C@@H](Cc1ccccc1)C(=O)N[C@H](C(N)=O)c1ccccc1 | – | 1.5 (≈ 0.819 µg/mL) | 0.9 |
| CCN(CC)CC(O)CNC(=O)[C@@H](NC(=O)[C@H](Cc1ccccc1)C[C@H](O)[C@H](Cc1ccccc1)NC(=O)OC(C)(C)C)C(C)C (some centres undefined) | 6.3 | – | – |
| CC(C)[C@H](NC(=O)[C@H](Cc1ccccc1)C[C@H](O)[C@H](Cc1ccccc1)NC(=O)OC(C)(C)C)C(=O)NCC(O)CO (some centres undefined) | 0.05 | 1.5 (≈ 0.879 µg/mL) | – |
| CCC(C)[C@H](NC(=O)[C@H](Cc1ccccc1)C[C@H](O)[C@H](Cc1ccccc1)NC(=O)OC(C)(C)C)C(=O)NCCO (some centres undefined) | 0.46 | 0.4 (≈ 0.228 µg/mL) | – |
| CCC(C)[C@H](NC(=O)[C@H](Cc1ccccc1)C[C@H](O)[C@H](Cc1ccccc1)NC(=O)OC(C)(C)C)C(=O)NCc1ccccn1 (some centres undefined) | 1.3 | 0.78 (≈ 0.481 µg/mL) | – |
| CC(C)[C@H](NC(=O)[C@H](Cc1ccccc1)C[C@H](O)[C@H](Cc1ccccc1)NC(=O)OC(C)(C)C)C(=O)NCCCN(C)C | – | – | 3.4 |
| CCC(C)[C@H](NC(=O)[C@H](Cc1ccccc1)C[C@H](O)[C@H](Cc1ccccc1)NC(=O)OC(C)(C)C)C(=O)NCc1ncc[nH]1 (some centres undefined) | 0.88 | – | – |
| CC(C)(C)OC(=O)N[C@@H](Cc1ccccc1)[C@@H](O)C[C@@H](Cc1ccccc1)C(=O)N[C@H](C(N)=O)C1CCCCC1 | – | – | 5.2 |
| CC[C@H](C)[C@H](NC(=O)[C@H](Cc1ccccc1)C[C@H](O)[C@H](Cc1ccccc1)NC(=O)OC(C)(C)C)C(=O)NC(=O)C(N)Cc1ccccc1 (some centres undefined) | – | – | 0.25 |
| CC(C)(C)OC(=O)N[C@@H](Cc1ccccc1)[C@@H](O)C[C@@H](Cc1ccccc1)C(=O)NCC(N)=O | – | – | 550 |
| CCC(C)[C@H](NC(=O)[C@H](Cc1ccccc1)C[C@H](O)[C@H](Cc1ccccc1)NC(=O)OC(C)(C)C)C(=O)NCC(O)CO (some centres undefined) | 0.15 | – | – |
| CC(C)[C@H](NC(=O)[C@H](Cc1ccccc1)C[C@H](O)[C@H](Cc1ccccc1)NC(=O)OC(C)(C)C)C(=O)NCc1cccnc1 | 0.69 | – | – |
| CC(C)C[C@H](NC(=O)[C@H](Cc1ccccc1)C[C@H](O)[C@H](Cc1ccccc1)NC(=O)OC(C)(C)C)C(N)=O | – | – | 10 |
| CC(C)[C@H](NC(=O)[C@H](Cc1ccccc1)C[C@H](O)[C@H](Cc1ccccc1)NC(=O)OC(C)(C)C)C(=O)NCc1ccccc1 | 0.24 | – | – |
| CC(C)[C@H](NC(=O)[C@H](Cc1ccccc1)C[C@H](O)[C@H](Cc1ccccc1)NC(=O)OC(C)(C)C)C(=O)NCCCN1CCOCC1 | 2.9 | – | – |
| CC(C)C[C@H](NC(=O)[C@H](Cc1ccccc1)C[C@H](O)[C@H](Cc1ccccc1)NC(=O)OC(C)(C)C)C(=O)NCCO | 2.1 | 3 (≈ 1.71 µg/mL) | – |
| CC(C)[C@H](NC(=O)[C@H](Cc1ccccc1)C[C@H](O)[C@H](Cc1ccccc1)NC(=O)OC(C)(C)C)C(=O)NCC(O)CN1CCOCC1 (some centres undefined) | 0.88 | – | – |
| CC(C)[C@H](NC(=O)[C@H](Cc1ccccc1)C[C@H](O)[C@H](Cc1ccccc1)NC(=O)OC(C)(C)C)C(=O)NCCN | 0.46 | – | – |
| CNCCNC(=O)[C@@H](NC(=O)[C@H](Cc1ccccc1)C[C@H](O)[C@H](Cc1ccccc1)NC(=O)OC(C)(C)C)C(C)C | 1.73 | – | – |
| CC[C@H](C)[C@H](NC(=O)[C@H](Cc1ccccc1)C[C@H](O)[C@H](Cc1ccccc1)NC(=O)OC(C)(C)C)C(=O)NCc1nc2ccccc2[nH]1 | 0.06 | 0.2 (≈ 0.131 µg/mL) | – |
| CC(C)(C)OC(=O)N[C@@H](Cc1ccccc1)[C@@H](O)C[C@@H](Cc1ccccc1)C(=O)N[C@@H](CC1CCCCC1)C(N)=O | – | – | 64 |
